Sampled rows, rich in hits. Any-hit rate of the full collection: about 4.6%.
OX1R antag-1: blocks the human orexin 1 receptor. inhibition, % at 5 µM. O43613. CHO/OX1R cells, Fluo-8 calcium fluorescence, orexin A. hit rate 0.43% among 330,000;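 active means inhibition above its plate's threshold, mean inhibition of all tested compounds on the plate plus 3 SD, cut at about 37% in these data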;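 further: 0% = orexin A challenge wells and 100% = SB-334867-A antagonist wells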
Target sequence (O43613 whole entry, looked up): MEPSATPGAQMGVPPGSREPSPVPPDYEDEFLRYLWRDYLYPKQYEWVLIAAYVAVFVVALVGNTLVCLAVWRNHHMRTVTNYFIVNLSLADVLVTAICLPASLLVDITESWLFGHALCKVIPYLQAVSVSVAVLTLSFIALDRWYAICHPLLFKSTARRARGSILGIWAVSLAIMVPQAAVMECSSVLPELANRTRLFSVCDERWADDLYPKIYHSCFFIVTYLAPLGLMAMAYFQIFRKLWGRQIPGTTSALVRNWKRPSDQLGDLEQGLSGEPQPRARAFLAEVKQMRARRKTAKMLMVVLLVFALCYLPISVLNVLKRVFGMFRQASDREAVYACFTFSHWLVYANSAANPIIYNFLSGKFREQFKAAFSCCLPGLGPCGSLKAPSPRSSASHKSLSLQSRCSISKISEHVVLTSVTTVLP
TAAR1 ag: human TAAR1 agonism; Q96RJ0; CHO RD-HGA16 TAAR1, Fluo-8 calcium fluorescence; vehicle wells 0%, saturating PEA agonist 100%; activation, % at 3 µM; hit rate 0.99% among 360,000;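 active means activation above the mean activation of all test compounds in the run plus 3 SD, cut at about 38% in these data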
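test system = CHO RD-HGA16 cells carrying human TAAR1 plus Gα16 | schedule = 17-24 h seeding, 75 min 37 °C dye, 30 min RT | compound dosing = 3 µM single concentration | control set = DMSO and PEA EC100 | replicates = n 1 | signal = Fluo-8 fluorescence, 5 s baseline then 140 s kinetic read | measure = percent activation vs PEA EC100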
CHO parental Ca: counter-screen: ATP calcium response change in parental CHO cells | inhibition, % at 5.6 µM | parental CHO-K1, ATP-induced calcium, Fluo-8 fluorescence | AID 463079 | hit rate 0.63% among 330,000;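 active means inhibition above that plate's mean sample inhibition plus 3 SD, cut at about 26% in these data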;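 further: 0% = ATP-challenged DMSO wells and 100% = DMSO wells without ATP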
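Material: Parental CHO cells | Reagent: ATP | Compound dosing: Single nominal dose of 5.6 µM per compound | Detection: Intracellular calcium via Fluo-8 no-wash fluorescent dye | Read-out: % inhibition of ATP-induced calcium mobilization | Benchmarks: Low control ATP plus DMSO, high control DMSO only | Replicates: Singlicate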
GPR7 antag: antagonists of human GPR7 (neuropeptides B/W receptor 1). P48145. GPR7-expressing cells, fluorescence antagonist assay. inhibition, % at 4.4 µM. hit rate 1.1% among 290,000. AID 1861; in the data active means inhibition above about 16%, passing the limit was not always enough;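 further: cells stimulated with the agonist NPW; 0% = agonist with vehicle and 100% = vehicle without agonist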
Target sequence (P48145 whole entry, looked up): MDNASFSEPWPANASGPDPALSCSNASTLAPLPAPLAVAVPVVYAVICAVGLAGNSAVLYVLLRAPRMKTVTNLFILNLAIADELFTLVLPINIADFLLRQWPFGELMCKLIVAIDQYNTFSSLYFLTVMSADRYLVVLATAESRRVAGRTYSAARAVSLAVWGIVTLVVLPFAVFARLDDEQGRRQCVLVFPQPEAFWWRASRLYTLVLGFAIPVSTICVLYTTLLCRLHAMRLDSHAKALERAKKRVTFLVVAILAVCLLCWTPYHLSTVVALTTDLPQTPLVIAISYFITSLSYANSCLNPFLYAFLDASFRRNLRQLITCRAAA
TAAR1 antagonist: human TAAR1 antagonism | inhibition, % at 3 µM | Q96RJ0 | hit rate 1.5% among 360,000 | CHO RD-HGA16 TAAR1, Fluo-8 calcium fluorescence, antagonist;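 active means inhibition above a per-plate cutoff, the mean inhibition of test compounds on that plate plus 3 SD, cut at about 49% in these data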;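 further: 0% = DMSO plus EC80 beta-PEA response and 100% = DMSO alone without agonist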
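Material: CHO RD-HGA16 cells bearing hTAAR1; compound dosing: one-point dosing, 3 µM nominal final; schedule: dye loading 75 min at 37 °C, then 30 min room temperature; measured by: calcium fluorescence with Fluo-8; control set: vehicle and agonist controls; replication: n of 1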
OX1R antag-2: OX1R (human) antagonism; AID 485270; hit rate 1.8% among 330,000; inhibition, % at 6.6 µM; O43613; OX1R-expressing cells, FRET antagonist read-out; in the data active means inhibition mostly above about 38%, no sharp cut-off; inactive means mostly below about 40%;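 further: 0% = agonist challenge alone and 100% = reference antagonist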
GPR7 antag cf: confirmation of human GPR7 antagonists; shares compounds with GPR7 antag; GPR7-expressing cells, calcium fluorescence antagonist mode; inhibition, % at 4.4 µM; hit rate 52% among 2,400; AID 1952; in the data active means inhibition above about 24%;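 further: stimulated with the GPR7 agonist NPW; 0% = agonist plus vehicle and 100% = vehicle alone without agonist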
MCHR1 antagonist: MCHR1 (human) antagonism in GPR7 counter-screen | shares compounds with GPR7 antag | MCHR1-expressing cells, fluorescence antagonist assay | inhibition, % at 4.4 µM | hit rate 62% among 2,400 | AID 2148; in the data active means inhibition above about 22%;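 further: 0% = vehicle with agonist and 100% = vehicle without agonist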
The depositor's hits bear a star.

Screening CC12CC3CC(C)(C1)CC(C(=O)NNC(=O)c1ccncc1)(C3)C2 returned OX1R antag-1 2.2, TAAR1 ag 5.7, CHO parental Ca -5.7, GPR7 antag 10.6, TAAR1 antagonist -20.4 and OX1R antag-2 14.1.
COc1ccc(S(=O)(=O)N2CCCCCC2)cc1C(=O)N(C)CC(=O)Nc1cc(C)ccc1C was read as TAAR1 ag 2.9, GPR7 antag 29.9*, TAAR1 antagonist -13.7, GPR7 antag cf 18.9 and MCHR1 antagonist 20.2.
`C[C@@H]1CCCCO[C@@H](CN(C)C(=O)CCCN(C)C)[C@@H](C)CN([C@H](C)CO)C(=O)c2cc(N(C)C)ccc2O1` gave TAAR1 ag 4.5 and TAAR1 antagonist -4.5.
For COc1ccc(Nc2ncc(C(=O)N3CCC(C(N)=O)CC3)c3ccccc23)cc1 the results were OX1R antag-1 -2.3, TAAR1 ag 1.6, CHO parental Ca -8.4, GPR7 antag -2.1, TAAR1 antagonist -3.8 and OX1R antag-2 11.7.
Screening COc1ccc(C2CC2/C(=N/O)c2ccccn2)cc1 (stereo not drawn) returned OX1R antag-1 6.8, TAAR1 ag -1.4, CHO parental Ca -13.6, GPR7 antag 28.3*, TAAR1 antagonist 25.8, OX1R antag-2 21.9, GPR7 antag cf 26.2* and MCHR1 antagonist 17.5.
Screening COC(=O)CCCC(=O)Nc1c(F)c(F)c(F)c(F)c1F returned OX1R antag-1 4.7, TAAR1 ag 3.0, CHO parental Ca -5.9, GPR7 antag -12.1, TAAR1 antagonist 10.5 and OX1R antag-2 2.7.
For CC(=O)c1cccc(OCc2cc(C(=O)NCCC3=CCCCC3)no2)c1 the results were OX1R antag-1 -34.5, TAAR1 ag 2.6, CHO parental Ca -13.5, GPR7 antag -6.0, TAAR1 antagonist 9.6 and OX1R antag-2 6.9.
`CN(C(=O)c1cc([N+](=O)[O-])ccc1N1CCCC1)C1CCCCC1` gave OX1R antag-1 -25.9, TAAR1 ag -1.6, CHO parental Ca -20.4, GPR7 antag 33.5*, TAAR1 antagonist 2.0, OX1R antag-2 31.4, GPR7 antag cf 29.3* and MCHR1 antagonist 24.0*.
`COc1ccc(-c2nnc(SC)nc2-c2ccc(OC)c([N+](=O)[O-])c2)cc1[N+](=O)[O-]` gave OX1R antag-1 -9.4, TAAR1 ag 0.8, CHO parental Ca -2.5, TAAR1 antagonist -5.2 and OX1R antag-2 17.8.
For COc1cccc(/C=C/C(=O)Nc2ccccc2N2CCOCC2)c1 the results were OX1R antag-1 -33.6, TAAR1 ag 4.1, CHO parental Ca -15.1, GPR7 antag -14.2, TAAR1 antagonist -3.3 and OX1R antag-2 32.5.
`Cc1ccc(C(=O)N2CCCCC2)cc1S(=O)(=O)N1CCCCCC1` gave OX1R antag-1 -21.4, TAAR1 ag 11.7, CHO parental Ca -4.6, GPR7 antag 21.5*, TAAR1 antagonist 4.8, OX1R antag-2 11.3, GPR7 antag cf 25.5* and MCHR1 antagonist 5.3.
O=C1c2cccc(OCC(=O)N3CCCc4ccccc43)c2CCN1Cc1ccc(F)cc1 was read as OX1R antag-1 -5.7, TAAR1 ag 17.0, CHO parental Ca -13.6, GPR7 antag 28.5*, TAAR1 antagonist 55.6*, OX1R antag-2 31.4, GPR7 antag cf 41.2* and MCHR1 antagonist 77.2*.
Screening CCCc1c(-c2cccc(F)c2)ncn1CCc1ccccc1OC returned TAAR1 ag 18.8 and TAAR1 antagonist 13.3.
`CCC(c1nnnn1CCc1ccccc1)N1CCN(C(=O)c2ccco2)CC1` (stereo not drawn) gave OX1R antag-1 -23.2, TAAR1 ag 0.1, CHO parental Ca -16.1, GPR7 antag 21.3*, TAAR1 antagonist 26.3, OX1R antag-2 21.3, GPR7 antag cf 8.5 and MCHR1 antagonist 1.1.
`O=C(CN1C(=O)C2C3C=CC(C3)C2C1=O)NC1CCCc2ccccc21` (stereo not drawn) gave OX1R antag-1 -12.7, TAAR1 ag 4.4, CHO parental Ca -14.9, GPR7 antag 30.2*, TAAR1 antagonist 2.9, OX1R antag-2 7.0, GPR7 antag cf -1.3 and MCHR1 antagonist 6.4.
`c1ccc(-c2ccc(CNC3CC3)cc2)cc1` gave TAAR1 ag 11.1, GPR7 antag 8.0 and TAAR1 antagonist 3.3.
Screening O=C(CNS(=O)(=O)c1ccccc1)OCC(=O)c1ccc(OC(=O)c2ccccc2)cc1 returned OX1R antag-1 12.7, TAAR1 ag 13.3, CHO parental Ca -4.8, GPR7 antag 24.1*, TAAR1 antagonist 42.0, OX1R antag-2 6.5, GPR7 antag cf 26.1* and MCHR1 antagonist 39.4*.
`O=C(NCc1cccs1)c1ccc2nc([C@@H]3O[C@H](CO)[C@H](O)[C@H](O)[C@H]3O)[nH]c2c1` gave TAAR1 ag 1.4 and TAAR1 antagonist -6.5.
Screening COc1ccc(NC(=O)c2cccc3c(-c4cnn(C)c4)coc23)cc1 returned TAAR1 ag 6.8 and TAAR1 antagonist 4.3.
`Cc1ccc(S(=O)(=O)N(C)c2ccc(OCC(=O)Nc3cccc(-n4cnnn4)c3C)cc2)cc1` gave OX1R antag-1 -25.1, TAAR1 ag 3.4, CHO parental Ca -3.8, GPR7 antag 21.6*, TAAR1 antagonist -3.7, OX1R antag-2 11.7, GPR7 antag cf 5.5 and MCHR1 antagonist 33.2*.
Cc1ccc(C)c(N2CCN(CCCNC(=O)Cn3cccc3C(=O)c3ccccc3C)CC2)c1 was read as OX1R antag-1 -11.9, TAAR1 ag 22.1, CHO parental Ca -2.7, GPR7 antag 28.4*, TAAR1 antagonist -3.3, OX1R antag-2 0.3, GPR7 antag cf 35.5* and MCHR1 antagonist 65.1*.
Cn1cc(CN2CCCC(C(=O)Nc3ccc(-c4cccc(F)c4)cc3)C2)cn1 (stereo not drawn) was read as OX1R antag-1 -3.0, TAAR1 ag 17.4, CHO parental Ca -16.6, GPR7 antag 39.1*, TAAR1 antagonist 9.6, OX1R antag-2 3.3, GPR7 antag cf 42.0* and MCHR1 antagonist 64.5*.
Screening CCc1cc2c(NCc3ccccc3)nc(C)nc2s1 returned OX1R antag-1 -13.6, TAAR1 ag 1.1, CHO parental Ca 21.8, GPR7 antag 22.6*, TAAR1 antagonist -7.3, OX1R antag-2 36.3, GPR7 antag cf 17.2 and MCHR1 antagonist 38.0*.

Screens from PubChem BioAssay.
